This note sets out measurements from ChEMBL document CHEMBL4680238, “Novel octapeptide-DTX prodrugs targeting MMP-7 as effective agents for the treatment of colorectal cancer with lower systemic toxicity” (Eur J Med Chem, 2020).

Residues, ends and D or L forms follow the SMILES beside them. *: point of attachment. X1 = CC(=O)O[C@@]12CO[C@@H]1C[C@H](O)[C@@]1(C)C(=O)[C@H](O)C3=C(C)[C@@H](OC(=O)[C@H](OC(=O)OCc4ccc(N*)cc4)[C@@H](NC(=O)OC(C)(C)C)c4ccccc4)C[C@@](O)([C@@H](OC(=O)c4ccccc4)[C@H]21)C3(C)C

Data set [1] is described as follows: Toxicity in BALB/c nude mouse xenografted with human HCT-116 cells assessed as reduction in body weight at 11.7 mg/kg, ip administered once for every 7 days for 14 days relative to control. Type of data set: organism-based. The note with it: in vivo, 336 h, time 14 day. Set-up: scale not given: the % may be the effect or the level left. In outline: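 HCT116 s.c. xenografts in male BALB/c nude mice, n = 6 per group. Dosing was ip once every 7 days for 2 weeks in DMSO/castor oil/ethanol/saline; vehicle controls got solvent. Body weight recorded every other day or every three days. Weight loss taken at day 14. Mean ± SD.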
Background: Xenograft models place foreign cells or tissue in a host animal.

Data set [2] deals with SW-620. The data set can be described thus: Cytotoxicity against human SW-620 cells assessed as reduction in cell viability after 72 hrs by MTT assay. It counts as functional, cell-based. The note with it: SW-620, 72 h. Put shortly:
(§1)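 Cells seeded at 5000/well and precultured 1 day. HCT116 grown in McCoy's 5A + 10% FBS; SW620 and HEK293 in DMEM + 10% FBS; CCD18Co in DMEM + 15% FBS. Compounds from 0.1 M DMSO stocks were tested at 10^-10 to 10^-4 mol/L in sixplicate: HCT116 and HEK293 for 48 h, SW620 and CCD18Co for 72 h, at 37 °C, 5% CO2. MTT (5 mg/mL) added for 4 h, then A570 read; IC50 estimated.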
Background: Tetrazolium assays rely on reduction of a dye to a coloured formazan, in cell work by metabolically active cells.

In data set [3] the test system is HEK293. The data set is described as follows: Cytotoxicity against HEK293 cells assessed as reduction in cell viability after 48 hrs by MTT assay. Type of data set: cell-based. The note with it: Homo sapiens, HEK293, 48 h. Put shortly: as §1
Data set [4] can be described thus: Half life of compound in PBS buffer at pH 7.4 at 50 ug/ml up to 72 hrs by RP-HPLC analysis. It counts as physicochemical. The note with it: dose 50 µg/ml.
Data set [5] concerns HCT-116. The data set can be described thus: Antitumour activity against human HCT-116 cells xenografted in ip dosed BALB/c nude mouse assessed as tumour growth inhibition administered once for every 7 days for 14 days. It counts as functional, organism-based. The note with it: time 14.0 day. Put shortly: (§2)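 Male BALB/c nude mice received s.c. HCT116 cells (2 × 10^6 in 0.2 mL PBS). Once tumours reached 100-200 mm3, mice were randomized into groups of six. Dosing was ip, 0.1 mL/10 g, once every 7 days, in DMSO 0.5%/castor oil 5%/ethanol 5%/saline 89.5%; vehicle controls got solvent. Caliper volume V = L×W²×0.52 read every 2-3 days. Tumours excised and weighed on day 14.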

For data set [6], the system named is HCT-116. The data set can be described thus: Antitumour activity against human HCT-116 cells xenografted in BALB/c nude mouse assessed as tumour growth inhibition at 11.7 mg/kg, ip administered once for every 7 days for 14 days relative to control. It counts as functional. The note with it: HCT-116, ip, 336 h, time 14 day, read-out: TGI. Put shortly:
as §2

A short description of data set [7]: Toxicity in BALB/c nude mouse xenografted with human HCT-116 cells assessed as reduction in body weight at 5.85 mg/kg, ip administered once for every 7 days for 14 days relative to control. Type of data set: organism-based. Also on record: scale not given: the % may be the effect or the level left. The note with it: in vivo, 336 h, time 14 day. In outline: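 HCT116 cells (2 × 10^6 in 0.2 mL PBS) inoculated subcutaneously into male BALB/c nude mice; at mean tumor volume 100-200 mm3, randomized, six mice per group. Dosed intraperitoneally once every 7 days in DMSO (0.5%)/castor oil (5%)/ethanol (5%)/saline (89.5%), 0.1 mL per 10 g; vehicle controls received solvent. Body weight monitored every other day or three days; mice weighed on day 14.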

A short description of data set [8]: Toxicity in BALB/c nude mouse xenografted with human HCT-116 cells assessed as necrosis in liver at 11.73 mg/kg, ip administered once for every 7 days for 14 days by H and E staining based assay. The note with it: in vivo, 336 h, time 14 day. Type of data set: organism-based. Put shortly:
(§3)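 At the end of the 14-day ip xenograft study (HCT116, BALB/c nude), heart and liver were collected from vehicle and molar-equivalent dose groups. Tissues fixed in 10% formalin in PBS and stained with H&E. Liver examined at 400×, heart at 100×.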

Data set [9] is described as follows: Toxicity in BALB/c nude mouse xenografted with human HCT-116 cells assessed as disordered myocardial fiber in heart at 11.73 mg/kg, ip administered once for every 7 days for 14 days by H and E staining based assay. It counts as organism-based. The note with it: in vivo, 336 h, time 14 day. Put shortly: as §3
A short description of data set [10]: Toxicity in BALB/c nude mouse xenografted with human HCT-116 cells assessed as inflammatory cell invasion in heart at 11.73 mg/kg, ip administered once for every 7 days for 14 days by H and E staining based assay. Type of data set: organism-based. The following applies: in vivo, 336 h, time 14 day. Put shortly: as §3
Data set [11] can be described thus: Toxicity in ip dosed Kunming mouse measured for 14 days. Type of data set: organism-based. The note with it: in vivo, time 14 day. In outline:
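Healthy Kunming mice of both sexes, 20 ± 2 g, randomised into 5 groups of 10 matched for weight and size. Compound given once intraperitoneally at 400, 300, 250 or 150 mg/kg in formulation solvent (0.5% DMSO, 5% castor oil, 5% ethanol, 89.5% saline), 0.1 mL per 10 g; vehicle controls received solvent. Deaths recorded daily for 14 days; LD50 by Bliss method.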

Data set [12] is described as follows: MRT (0 to infinity) in Sprague-Dawley rat at 5 mg/kg, iv measured up to 72 hrs by LC-MS/MS analysis. Type of data set: ADME, organism-based. The following applies: in vivo. Put shortly:
(§4)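 Male SD rats (180-200 g), fasted 12 h with free water, n = 3 per group. Single tail-vein dose of 5 mg/kg in 0.5% DMSO/5% castor oil/5% ethanol/89.5% saline. Retro-orbital blood drawn 0.083-72 h with heparin. Plasma protein-precipitated with methanol containing paclitaxel internal standard, then analysed by LC-MS/MS. Parameters from non-compartmental analysis, mean ± SD. For the DTX group, parameters were calculated after converting dose to the molar equivalent of the prodrug.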

Data set [13] is described as follows: Half life in Sprague-Dawley rat at 5 mg/kg, iv measured up to 72 hrs by LC-MS/MS analysis. Type of data set: ADME, organism-based. The following applies: in vivo. In outline: as §4
The nature of data set [14]: Apparent volume of distribution in Sprague-Dawley rat at 5 mg/kg, iv measured up to 72 hrs by LC-MS/MS analysis. It counts as ADME, organism-based. The note with it: in vivo, read-out: Vz. In outline: as §4
A short description of data set [15]: AUC (0 to t) in Sprague-Dawley rat assessed as docetaxel level at 5 mg/kg, iv measured up to 72 hrs by LC-MS/MS analysis. It counts as ADME, organism-based. The following applies: in vivo. Also on record: route intravenous, dose 5 mg/kg, time <=72. Put shortly: as §4
A short description of data set [16]: MRT (0 to infinity) in Sprague-Dawley rat assessed as docetaxel level at 5 mg/kg, iv measured up to 72 hrs by LC-MS/MS analysis. Type of data set: ADME, organism-based. The note with it: in vivo. Put shortly:
as §4

The nature of data set [17]: Half life in Sprague-Dawley rat assessed as docetaxel level at 5 mg/kg, iv measured up to 72 hrs by LC-MS/MS analysis. Type of data set: ADME, organism-based. The following applies: in vivo. Put shortly:
as §4

Data set [18] is described as follows: Apparent clearance in Sprague-Dawley rat assessed as docetaxel level at 5 mg/kg, iv measured up to 72 hrs by LC-MS/MS analysis. Type of data set: ADME, organism-based. The note with it: in vivo. In outline: as §4
A short description of data set [19]: Drug uptake in BALB/c nude mouse xenografted with human HCT-116 cells assessed as drug level in liver at 5 mg/kg, iv measured up to 24 hrs by LC-MS/MS analysis. The note with it: in vivo. It counts as ADME, organism-based. Put shortly: (§5)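 Male BALB/c nude mice bearing s.c. HCT116 tumours (200-300 mm3), 20 per group. Single tail-vein dose of 5 mg/kg. Five mice per group killed at 0.5, 4, 8 and 24 h and heart-perfused with PBS. Tissues homogenized in saline (4 µL/mg) and precipitated with methanol containing paclitaxel internal standard. Prodrug, released DTX and free DTX measured by LC-MS/MS.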

Data set [20] in a line: Drug uptake in BALB/c nude mouse xenografted with human HCT-116 cells assessed as drug level in tumour at 5 mg/kg, iv measured up to 24 hrs by LC-MS/MS analysis. It counts as ADME, organism-based, Neoplasm. The note with it: in vivo. In outline: as §5

Turning to `CC[C@H](C)[C@H](NC(=O)CNC(=O)[C@H](CCC(N)=O)NC(=O)[C@@H]1CCCN1C(=O)CNC(C)=O)C(=O)N[C@@H](C)C(=O)N[C@@H](CCSC)C(=O)N[C@@H](CCC(N)=O)C(=O)N[C@@H](CC(C)C)C(=O)Nc1ccc(COC(=O)O[C@@H](C(=O)O[C@H]2C[C@@]3(O)[C@@H](OC(=O)c4ccccc4)[C@@H]4[C@]5(OC(C)=O)CO[C@@H]5C[C@H](O)[C@@]4(C)C(=O)[C@H](O)C(=C2C)C3(C)C)[C@@H](NC(=O)OC(C)(C)C)c2ccccc2)cc1` (Ac-GPQGIAMQL-X1), the Activity is listed as 8.5% in [1]; 4.9% in [7]; “Non-Toxic” in data set [8]; “Non-Toxic” in data set [9]; “Non-Toxic” in data set [10]. Further, the IC50 (in general, the concentration that inhibits the measured activity by half) in [2] came out at 0.03 µM; in data set [3], 137 µM. In addition, the half-life (as a rule, the time in which the quantity being followed falls by half) at 50 ug/ml in [4] is > 72 h. Besides, in [5], the TGI entry is “Dose-dependent effect”. For the same molecule, in data set [6], the inhibition in vivo at 11.7 mg/kg worked out at 46.3%. Further, the LD50 (as a rule, the dose at which mortality reaches 50%) at 336 h in data set [11] was 245 mg/kg. Moreover, in data set [12], the MRT inf – broadly, a mean duration of stay, worked out from the concentration-time curve – was 11.6 h. This molecule had a half-life in data set [13] of 12.8 h. The Vd in data set [14] came to 10.4 L/kg. For the same molecule, the AUCt in data set [15] was found to be 247 ng·h/mL. In addition, in data set [16], the MRT (in general, a mean duration of stay, worked out from the concentration-time curve) stood at 9.04 h. Moreover, the t1/2 in [17] amounted to 7.03 h. In data set [18], the “CL(app)” value was determined as 316.3 mL/min/kg. Moreover, the Drug uptake entry in data set [19] and in data set [20] was “Active” in each case.
